Reference: ChEMBL document CHEMBL1921775, “Phenolic glycosides from sugar maple (Acer saccharum) bark” (J Nat Prod, 2011)
Values after ≈ are worked out from the molar mass of the structure shown.

How the values were obtained:
[1] = system: HCT-116; assay: Cytotoxicity against human HCT116 cells after 72 hrs by MTS assay; format: functional, cell-based; conditions: HCT-116, 72 h
Procedure, shortened: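 HCT-116 carcinoma cells in McCoy's 5A with 10% FBS, 1% nonessential amino acids, 2% HEPES and antibiotics, passages 26–35, 37 °C, 5% CO2. Samples were DMSO-solubilized by sonication and diluted in medium, final DMSO ≤0.5%. Cells were exposed for 72 h to six-point 4-fold dilutions. MTS plus phenazine methosulfate ran 3 h, with absorbance at 490 nm versus control wells. IC50 given as mean ± SD, three experiments.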

[2] = system: Caco-2; assay: Cytotoxicity against human Caco2 cells after 72 hrs by MTS assay; format: functional, cell-based; conditions: Caco-2, 72 h
Procedure, shortened: (§1)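 Colon cells (Caco-2 adenocarcinoma, nontumorigenic CCD-18Co) in EMEM with 10% FBS, 1% nonessential amino acids, 1% L-glutamine and antibiotics, passages 26–35, 37 °C, 5% CO2. Samples were dissolved in DMSO by sonication and diluted in medium, with final DMSO ≤0.5%. Six-point 4-fold dilution series ran for 72 h. MTS/PMS was read at OD490 after 3 h. IC50 reported as mean ± SD of three experiments.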

[3] = Cytotoxicity against human CCD-18Co cells after 72 hrs by MTS assay; format: cell-based; procedure, shortened: as §1

Row | Compound | IC50 [1] [µg/mL] | IC50 [2] [µg/mL] | IC50 [3] [µg/mL]
1 | COc1cc([C@H]2OC[C@H]3[C@@H]2CO[C@@H]3c2cc(OC)c(O[C@@H]3O[C@H](CO)[C@@H](O)[C@H](O)[C@H]3O)c(OC)c2)cc(OC)c1O | < 5 | < 5 | < 5
2 | COc1cc(CO)cc(OC)c1O[C@@H]1O[C@H](CO)[C@@H](O)[C@H](O)[C@H]1O | < 5 | < 5 | < 5
3 | COc1cc([C@@H]2Oc3c(OC)cc(CCCO)cc3[C@H]2CO)ccc1O[C@@H]1O[C@@H](C)[C@H](O)[C@@H](O)[C@H]1O | < 5 | < 5 | < 5
4 | COc1cc(CO)ccc1O[C@@H]1O[C@H](CO[C@@H]2OC[C@](O)(CO)[C@H]2O)[C@@H](O)[C@H](O)[C@H]1O | < 5 | < 5 | < 5
5 | COc1cc(O[C@@H]2O[C@H](CO[C@@H]3OC[C@](O)(CO)[C@H]3O)[C@@H](O)[C@H](O)[C@H]2O)cc(OC)c1OC | < 5 | < 5 | < 5
6 | COc1cc(O[C@@H]2O[C@H](CO)[C@@H](O)[C@H](O)[C@H]2O)cc(OC)c1OC | < 5 | < 5 | < 5
7 | COc1cc([C@@H]2c3cc4c(cc3[C@@H](O[C@@H]3O[C@@H]5CO[C@@H](C)O[C@H]5[C@H](O)[C@H]3O)[C@H]3COC(=O)[C@H]23)OCO4)cc(OC)c1O [ETOPOSIDE] | 9.9 (≈ 16.8 µM) | 9.4 (≈ 16 µM) | 43.6 (≈ 74.1 µM)
8 | COc1cc(C(=O)OC[C@H]2O[C@@H](Oc3ccc([C@@H]4Oc5c(OC)cc(CCCO)cc5[C@H]4CO)cc3OC)[C@H](O)[C@@H](O)[C@@H]2O)ccc1O [SACCHARUMOSIDE A] | < 5 | < 5 | < 5
9 | COc1cc(C(=O)OC[C@H]2O[C@@H](Oc3ccc(CO)cc3OC)[C@H](O)[C@@H](O)[C@@H]2O)ccc1O [SACCHARUMOSIDE B] | < 5 | < 5 | < 5
10 | COC(=O)c1cc(O[C@@H]2O[C@H](CO[C@@H]3OC[C@](O)(CO)[C@H]3O)[C@@H](O)[C@H](O)[C@H]2O)ccc1O [SACCHARUMOSIDE C] | < 5 | < 5 | < 5
11 | COC(=O)c1cc(O[C@@H]2O[C@H](CO)[C@@H](O)[C@H](O)[C@H]2O[C@@H]2OC[C@](O)(CO)[C@H]2O)ccc1O [SACCHARUMOSIDE D] | < 5 | < 5 | < 5
12 | COc1cc2ccc(=O)oc2cc1O[C@@H]1O[C@H](CO)[C@@H](O)[C@H](O)[C@H]1O [SCOPOLIN] | < 5 | < 5 | < 5
13 | COc1cc(CO)ccc1O[C@@H]1O[C@H](CO)[C@@H](O)[C@H](O)[C@H]1O [VANILLOLOSIDE] | < 5 | < 5 | < 5
